Tests used:
Format in all cases: functional
[1] = test system: G-401; assay: Tested in vitro against human ovarian cancer cells (G-401) for anticancer activity at dose 0 uM (Cell number 1*10 e-4)
How it was run: (§1)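 G-401 human ovarian cancer cells seeded at 5 × 10^4 cells/mL in serum-free medium, with or without compound at 0–100 μM. Cultured 3 days at 37 °C under 5% CO₂. Living cells were counted by trypan blue dye exclusion and reported as cell number (×10^-4).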

[2] = test system: G-401; assay: Tested in vitro against human ovarian cancer cells (G-401) for anticancer activity at dose 1 uM (Cell number 1*10 e-4); how it was run: as §1
[3] = test system: G-401; assay: Tested in vitro against human ovarian cancer cells (G-401) for anticancer activity at dose 10 uM (Cell number 1*10 e-4); how it was run: as §1
[4] = test system: G-401; assay: Tested in vitro against human ovarian cancer cells (G-401) for anticancer activity at dose 100 uM (Cell number 1*10 e-4); how it was run: as §1
[5] = test system: G-401; assay: Tested in vitro against human ovarian cancer cells (G-401) for anticancer activity at dose 0 uM in presence of + beta galactosidase (Cell number 1*10 e-4)
How it was run: (§2)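 G-401 human ovarian cancer cells seeded at 5 × 10^4 cells/mL in serum-free medium with compound (0–100 μM) plus E. coli β-galactosidase at 1 unit/mL. Cultured 3 days at 37 °C under 5% CO₂. Viable cells were counted by trypan blue exclusion and reported as cell number (×10^-4).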

[6] = test system: G-401; assay: Tested in vitro against human ovarian cancer cells (G-401) for anticancer activity at dose 1 uM in presence of + beta galactosidase (Cell number 1*10 e-4); how it was run: as §2
[7] = test system: G-401; assay: Tested in vitro against human ovarian cancer cells (G-401) for anticancer activity at dose 10 uM in presence of + beta galactosidase (Cell number 1*10 e-4); how it was run: as §2
[8] = test system: G-401; assay: Tested in vitro against human ovarian cancer cells (G-401) for anticancer activity at dose 100 uM in presence of + beta galactosidase (Cell number 1*10 e-4); how it was run: as §2

Nc1ccn([C@@H]2O[C@H](CO)[C@@H](O)[C@@H]2O)c(=O)n1 [CYTARABINE]
Cell number [1]: 55
Cell number [2]: 0
Cell number [3]: 0
Cell number [4]: 0

Nc1ccn([C@@H]2O[C@H](CO[C@@H]3O[C@H](CO)[C@H](O)[C@H](O)[C@H]3O)[C@@H](O)[C@@H]2O)c(=O)n1
Cell number [1]: 55
Cell number [5]: 46
Cell number [2]: 41
Cell number [6]: 15
Cell number [3]: 38
Cell number [7]: 6
Cell number [4]: 56
Cell number [8]: 2

From ChEMBL document CHEMBL1127382, “Synthesis of N-acetylglucosamine-modified ara-C and its effect on ovarian cancer cells” (1994)
